Assay [1] relates to MCF7. Put plainly: Induction of apoptosis in human MCF7 cells assessed as chromosome fragmentation at 30 uM by fluorescent microscopy. It is filed as functional, cell-based. To be noted: TDE = time-dependent effect.
For assay [2], the target named is T1, Peroxisome proliferator-activated receptor gamma (Homo sapiens) (UniProt P37231).
T1 sequence (whole entry): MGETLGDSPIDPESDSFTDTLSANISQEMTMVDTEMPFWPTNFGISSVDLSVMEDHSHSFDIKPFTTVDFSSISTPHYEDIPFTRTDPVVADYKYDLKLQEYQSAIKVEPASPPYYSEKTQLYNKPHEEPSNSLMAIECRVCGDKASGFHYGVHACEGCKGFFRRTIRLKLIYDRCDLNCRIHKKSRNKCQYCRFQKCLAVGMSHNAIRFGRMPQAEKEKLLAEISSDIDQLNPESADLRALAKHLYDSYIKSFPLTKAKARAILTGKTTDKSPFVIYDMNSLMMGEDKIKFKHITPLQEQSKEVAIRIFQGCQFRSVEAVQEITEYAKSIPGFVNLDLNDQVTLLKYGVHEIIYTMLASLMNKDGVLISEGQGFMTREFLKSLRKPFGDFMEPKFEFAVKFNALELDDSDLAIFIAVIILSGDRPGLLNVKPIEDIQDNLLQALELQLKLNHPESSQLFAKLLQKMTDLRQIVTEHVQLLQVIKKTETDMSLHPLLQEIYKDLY
In words: Activation of PPARgamma transfected in human MCF7 cells at 100 to 300 uM after 48 hrs by luciferase reporter gene assay. It is filed as cell-based. The procedure, abridged:
(§1)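 MCF-7 or MDA-MB-231 cells grown in DMEM/F12 with 10% FCS at 37 °C, 5% CO2. Electroporated with pPPRE-aP2-tk-luc reporter (50 µg/mL) plus rat PPARγ construct pCMV-rPPARγ (10 µg/mL). Seeded 20,000 cells/well and left 20 h. Compound added in serum-free medium for 24 or 48 h. Cells lysed and luciferase read. Runs done in triplicate or quadruplicate.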
On the technique in general: Reporter assays use an easily measured gene product as a stand-in for the process of interest.

For assay [3], the target named is T1, Peroxisome proliferator-activated receptor gamma (Homo sapiens). In words: Activation of PPARgamma transfected in human MDA-MB-231 cells at 100 to 300 uM after 48 hrs by luciferase reporter gene assay. It is filed as cell-based. A digest of the protocol:
as §1

Assay [4] is described as follows: Inhibition of HDAC by cell-free enzyme assay.
The target in assay [5] is T1, Peroxisome proliferator-activated receptor gamma (Homo sapiens). In words: Activation of PPARgamma transfected in human MCF7 cells at 10 uM after 48 hrs by luciferase reporter gene assay. It is filed as cell-based. A digest of the protocol: as §1
In assay [6] the test system is MCF7. In words: Antiproliferative activity against human MCF7 cells at 10 uM after 48 hrs by neutral red method. It is filed as functional. The procedure, abridged:
(§2)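 MCF-7 cells plated as for the reporter assay (20,000/well, 20 h), then exposed 48 h to compound added in serum-free DMEM/F12. Viability read by neutral red uptake as absorbance at 540 nm, corrected at 630 nm. Triplicate, mean ± SD.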

Assay [7] has as its target T1, Peroxisome proliferator-activated receptor gamma (Homo sapiens). Put plainly: Activation of PPARgamma transfected in human MCF7 cells at 10 uM by luciferase reporter gene assay. In kind it is cell-based. A digest of the protocol: as §1
In assay [8] the target is T2, Peroxisome proliferator-activated receptor gamma (Homo sapiens, UniProt P37231).
T2 sequence (P37231 whole entry): T1 sequence (whole entry)
In words: Activation of PPARgamma transfected in human MCF7 cells by luciferase reporter gene assay. It is filed as cell-based.

The subject of assay [9] is MCF7. In words: Antiproliferative activity against human MCF7 cells by neutral red method. It is filed as functional, cell-based. The procedure, abridged: as §2
The subject of assay [10] is MCF7. Put plainly: Antiproliferative activity against human MCF7 cells at 30 uM after 8 hrs by neutral red method. In kind it is functional. A digest of the protocol:
(§3)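 Short exposure: MCF-7 cells treated at 3, 10 or 30 µM for 1, 2, 4 or 8 h. Then washed twice with serum-free medium and grown 96 h in medium with 10% FCS, compound-free. Neutral red absorbance at 540 nm, corrected at 630 nm. Triplicate.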

Assay [11] concerns MCF7. Put plainly: Antiproliferative activity against human MCF7 cells at 10 uM up to 8 hrs by neutral red method. It is filed as functional, cell-based. A digest of the protocol:
as §3

The subject of assay [12] is MCF7. In words: Induction of apoptosis in human MCF7 cells assessed as chromosome fragmentation at 10 uM after 8 hrs by fluorescent microscopy. It is filed as functional, cell-based. A digest of the protocol: (§4)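 MCF-7 cells seeded at 80,000/well on coverslips and grown 16 h. Compound added (10 µM final) in an equal volume of serum-free medium; 30 nM taxol as control. After 4, 8 or 16 h, cells fixed in MeOH, washed in PBS and mounted in DAPI. Fragmented nuclei scored by fluorescence at 400×.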

Assay [13] deals with MCF7. In words: Induction of apoptosis in human MCF7 cells assessed as chromosome fragmentation at 10 uM after 16 hrs by fluorescent microscopy. In kind it is functional, cell-based. A digest of the protocol: as §4
For assay [14], the system named is NCI-H1299. In words: Activation of p21 promoter in human H1299 cells by reporter assay. In kind it is functional, cell-based.
Assay [15] concerns T47D. Put plainly: Induction of apoptosis in human T47D cells assessed as chromosome fragmentation at 10 uM after 8 hrs by fluorescent microscopy.
The test system of assay [16] is T47D. In words: Induction of apoptosis in human T47D cells assessed as chromosome fragmentation at 10 uM after 16 hrs by fluorescent microscopy.
The target of assay [17] is T1, Peroxisome proliferator-activated receptor gamma (Homo sapiens). Put plainly: Activation of GAL4 fused human PPARgamma ligand binding domain transfected in african green monkey CV1 cells at 10 uM by CAT reporter assay. It is filed as cell-based. To be noted: CV-1.

Structures are written as SMILES. Active and inactive are the calls of the source. The rule behind the calls is not given here.

`CC(=O)O[C@H]1C(=O)[C@@]2(C)[C@H]([C@H](OC(=O)c3ccccc3)[C@]3(O)C[C@H](OC(=O)[C@H](O)[C@@H](NC(=O)c4ccccc4)c4ccccc4)C(C)=C1C3(C)C)[C@]1(OC(C)=O)CO[C@@H]1C[C@@H]2O`: the Activity entry in [1] is “tde”.

For `COc1ccc2c(c1)c(CC(=O)O)c(C)n2C(=O)c1ccc(Cl)cc1`, the outcome in [2] and in assay [3] was inactive.

The term IC50 denotes the concentration needed to halve the response being measured. One may read the EC50 as the concentration at which the effect is half-maximal. For orientation: AC50 means the concentration at which the activity in the assay is half-maximal. Consider `O=C(NCCSSCCNC(=O)/C(Cc1ccc(O)c(Br)c1)=N/O)/C(Cc1ccc(O)c(Br)c1)=N/O` [PSAMMAPLIN A], for which the IC50 in [4] turned out to be 0.0042 µM; in [9], 5 µM. The result in assay [5], in [7], in assay [12], in assay [13], in assay [15] and in assay [16] was Active. Besides, the Activity was 62% in assay [6] and 36% in assay [10]. Further, in assay [8], the EC50 amounted to 5.7 µM. Moreover, in assay [11], the result was inactive. The compound also came in with an AC50 in assay [14] of 7.5 µM.

For `CC1(COc2ccc(CC3SC(=O)NC3=O)cc2)CCCCC1` (configuration not stated), the result in assay [17] was Active.

Source of the values: ChEMBL document CHEMBL1157307, “Bioassay for the identification of natural product-based activators of peroxisome proliferator-activated receptor-gamma (PPARgamma): the marine sponge metabolite psammaplin A activates PPARgamma and induces apoptosis in human breast tumor cells” (J Nat Prod, 2006).
